The values that follow come from ChEMBL document CHEMBL1649406, “Synthesis and anti-mycobacterial activities of triazoloquinolones” (Eur J Med Chem, 2011).

≈ marks a conversion by molar mass, not a printed value.

Series [1] has as its system Candida tropicalis. Briefly: Antifungal activity against Candida tropicalis after 48 hrs by NCCLS method. The class given is functional. The method, boiled down:
(§1)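 NCCLS yeast broth dilution; inocula from 48 h, 35 °C Sabouraud agar cultures diluted to 10⁶ CFU/mL; compounds from 10 mg/mL DMSO stock serially diluted in RPMI-1640, added to equal volume of fungal suspension in round-bottom microplates; incubated 35 °C for 48–72 h; MIC in duplicate.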

The test system of series [2] is Acinetobacter baumannii. Briefly: Antibacterial activity against Acinetobacter baumannii after 18 to 24 hrs by broth microdilution method. The class given is functional. The method, boiled down: (§2)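 Broth microdilution per CLSI; compounds dissolved in DMSO at 10 mg/mL stock, serially diluted in Mueller Hinton Broth, mixed with equal volume of bacterial inoculum (final […]); incubated 37 °C for 18–24 h; MIC taken as lowest concentration preventing visible growth; duplicate determinations.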
(In general: Broth dilution looks for growth in wells or tubes with falling amounts of substance.)

The nature of series [3]: Cytotoxicity against human MT4 cells after 96 hrs by MTT assay. The class given is cell-based. The essentials: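 Exponentially growing MT-4 cells (CD4+ T-cells carrying integrated HTLV-1) seeded at 1 × 10⁵ cells/mL in RPMI-1640 with 10% FCS, penicillin and streptomycin; exposed to serial compound dilutions at 37 °C, humidified 5% CO₂; viability read by MTT after 96 h; CC50 derived.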
For orientation: Tetrazolium dyes change colour on reduction, which living cells bring about.

Series [4] deals with Staphylococcus aureus. The series is described as follows: Antibacterial activity against Staphylococcus aureus after 18 to 24 hrs by broth microdilution method. In kind it is functional. The method, boiled down: as §2
The test system of series [5] is Staphylococcus epidermidis. The series is described as follows: Antibacterial activity against Staphylococcus epidermidis after 18 to 24 hrs by broth microdilution method. The class given is functional. The essentials:
as §2

Series [6] relates to Mycobacterium tuberculosis. Briefly: Antimycobacterial activity against Mycobacterium tuberculosis H37Ra by twofold agar dilution method. In kind it is functional. The method, boiled down:
(§3)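 Strains grown in Middlebrook 7H11 with OADC. Suspensions at McFarland 1 turbidity were diluted 1:10, 1:100 and 1:10,000 in Middlebrook 7H9. These were inoculated onto duplicate Middlebrook 7H11 plates containing serial concentrations of compound.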
(In agar dilution, organisms are placed on agar that contains the substance at set levels.)

Series [7] relates to Candida albicans. The series is described as follows: Antifungal activity against Candida albicans after 48 hrs by NCCLS method. In kind it is functional. The essentials: as §1
Series [8] concerns Stenotrophomonas maltophilia. The series is described as follows: Antibacterial activity against Stenotrophomonas maltophilia after 18 to 24 hrs by broth microdilution method. In kind it is functional. The method, boiled down:
as §2

For series [9], the system named is Mycobacterium tuberculosis. The series is described as follows: Antimycobacterial activity against Mycobacterium tuberculosis H37Rv by twofold agar dilution method. In kind it is functional. The method, boiled down: as §3
Series [10] relates to Mycolicibacterium smegmatis. Briefly: Antimycobacterial activity against Mycobacterium smegmatis MC2 155 after 72 hrs by broth microdilution method. Conditions: str. MC2 155, 72 h. The class given is functional. The essentials:
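Strains were pre-grown in Middlebrook 7H11 with OADC. The microdilution assay ran in sealed 96-well plates at 37 °C and was read after 72 h for M. smegmatis mc²155 and after 7 days for M. bovis BCG.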

Series [11] relates to Enterobacter cloacae. The series is described as follows: Antibacterial activity against Enterobacter cloacae after 18 to 24 hrs by broth microdilution method. In kind it is functional. The method, boiled down:
as §2

Series [12] deals with Pseudomonas aeruginosa. The series is described as follows: Antibacterial activity against Pseudomonas aeruginosa after 18 to 24 hrs by broth microdilution method. In kind it is functional. The method, boiled down: as §2
Series [13] concerns Klebsiella pneumoniae. The series is described as follows: Antibacterial activity against Klebsiella pneumoniae after 18 to 24 hrs by broth microdilution method. In kind it is functional. The method, boiled down:
as §2

The subject of series [14] is Enterococcus faecalis. Briefly: Antibacterial activity against Enterococcus faecalis after 18 to 24 hrs by broth microdilution method. The class given is functional. The essentials: as §2
For series [15], the system named is Escherichia coli. The series is described as follows: Antibacterial activity against Escherichia coli after 18 to 24 hrs by broth microdilution method. The class given is functional. The essentials:
as §2

A word on the MIC: it is the lowest concentration that inhibits growth of the organism. Higher therefore signals weaker potency. As a reminder, the CC50 is the concentration at which the toxic effect on the cells reaches its halfway point. `Cn1cc(C(=O)O)c(=O)c2ccc3c(nnn3Cc3ccccc3)c21`: the MIC in series [1] was above 64 µg/mL; in [2], above 64 µg/mL; in series [4], above 64 µg/mL; in series [5], above 64 µg/mL; in series [6] it was 4 µg/mL (≈ 12 µM); in series [7], above 64 µg/mL. Besides, the MIC in [8] was above 64 µg/mL; in series [9], 8 µg/mL (≈ 23.9 µM); in [10] it was 32 µg/mL (≈ 95.7 µM); in [11], above 64 µg/mL; in series [12] it was above 64 µg/mL; in [13], above 64 µg/mL. In addition, the MIC in series [14] and in series [15] was above 64 µg/mL throughout. For the same molecule, in [3], the CC50 at 96 h is above 100 µg/mL.
On to `Cn1nnc2c3c(ccc21)c(=O)c(C(=O)O)cn3C(C)(C)C`, for which the MIC in series [1] was above 64 µg/mL; in [2], above 64 µg/mL; in series [4], above 64 µg/mL; in [5] it was above 64 µg/mL; in series [6], 8 µg/mL (≈ 26.6 µM); in series [7], above 64 µg/mL. In addition, the MIC in [8] was above 64 µg/mL; in series [9] it was 16 µg/mL (≈ 53.3 µM); in series [10] it was 32 µg/mL (≈ 107 µM); in series [11] it was above 64 µg/mL; in series [12] it was above 64 µg/mL; in [13] it was above 64 µg/mL. For the same molecule, the MIC in [14] and in series [15] was above 64 µg/mL throughout. In addition, the CC50 at 96 h in series [3] was above 100 µg/mL.
Regarding `Cn1cc(C(=O)O)c(=O)c2ccc3c(nnn3C)c21`, the MIC in [1] was above 64 µg/mL; in [2], above 64 µg/mL; in series [4], above 64 µg/mL; in series [5] it was above 64 µg/mL; in series [6], 0.5 µg/mL (≈ 1.94 µM); in series [7] it was above 64 µg/mL. Also, the MIC in series [8] is above 64 µg/mL; in series [9], 0.5 µg/mL (≈ 1.94 µM); in series [10], 5 µg/mL (≈ 19.4 µM); in series [11] it was above 64 µg/mL; in series [12], above 64 µg/mL; in series [13], above 64 µg/mL. Moreover, the MIC in [14] and in [15] was above 64 µg/mL each time. In addition, the CC50 at 96 h in series [3] is above 100 µg/mL.
As for `CCOC(=O)c1cn(CC2CCC2)c2c(ccc3c2nnn3C)c1=O`, the MIC in series [1] is above 64 µg/mL; in series [2] it was above 64 µg/mL; in series [4] it was above 64 µg/mL; in [5] it was above 64 µg/mL; in series [6], above 128 µg/mL; in series [7] it was above 64 µg/mL. Moreover, the MIC in series [8] was above 64 µg/mL; in series [9] it was 64 µg/mL (≈ 188 µM); in series [10], above 128 µg/mL; in series [11], above 64 µg/mL; in series [12], above 64 µg/mL; in series [13], above 64 µg/mL. Besides, the MIC in series [14] and in series [15] was above 64 µg/mL each time.
